Test results from ChEMBL document CHEMBL5046294, “Rational Design, Chemical Syntheses, and Biological Evaluations of Peripherally Selective Mu Opioid Receptor Ligands as Potential Opioid Induced Constipation Treatment” (J Med Chem, 2022).
The source made the active and inactive calls.

Key:
Mu-type opioid receptor [1] = target: Mu-type opioid receptor (Homo sapiens, UniProt P35372); experiment: Antagonist activity at human recombinant mu opioid receptor assessed as reduction in DAMGO-induced […]-GTPgammaS binding; assay type: functional
[2] = target: T1, Kappa-type opioid receptor (Homo sapiens, UniProt P41145); experiment: Antagonist activity at human recombinant kappa opioid receptor assessed as reduction in U50,488H-induced […]-GTPgammaS binding; assay type: functional
Mus musculus [3] = experiment: Reversal of morphine induced constipation in Swiss Webster mouse at 10 mg/kg, po for 5 mins followed by morphine addition at 5 mg/kg and measured after 20 mins by carmine red dye assay; assay type: functional
Procedure, shortened: (§1)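 Male Swiss Webster mice, 5–6 per group, housed singly. Compound or vehicle given s.c. or by oral gavage 5 min before morphine (10 or 5 mg/kg) or vehicle. 20 min after morphine, 0.2 mL of 6% carmine red in 0.5% CMC given orally (time 0). Time to first red pellet recorded, 6-h cutoff. Dunnett-corrected one-way ANOVA.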

[4] = target: T1, Kappa-type opioid receptor; experiment: Displacement of [3H]-U69593 from human recombinant kappa opioid receptor by radioligand binding assay
Mus musculus [5] = experiment: Gastroprokinetic activity in Swiss Webster mouse assessed as stimulation of gastrointestinal motility by measuring time required to defecation of red fecal pellet at 10 mg/kg, po incubated for 5 mins followed by morphine addition at 5 mg/kg and measured after 20 mins by carmine red dye assay; assay type: functional; settings: time 25 min; procedure, shortened: as §1
Mu-type opioid receptor [6] = target: T2, Mu-type opioid receptor (Mus musculus, UniProt P42866); experiment: Antagonist activity at mouse mu opioid receptor expressed in CHO cell membrane assessed as reduction in DAMGO-induced […]-GTPgammaS binding incubated for 1.5 hrs by liquid scintillation counting method; assay type: functional, cell membranes
[7] = target: T3, Kappa-type opioid receptor (Mus musculus, UniProt P33534); experiment: Antagonist activity at kappa opioid receptor (unknown origin) expressed in CHO cell membrane assessed as reduction in U50,488H-induced […]-GTPgammaS binding incubated for 1.5 hrs by liquid scintillation counting method; assay type: functional, cell membranes
[8] = target: T4, Delta-type opioid receptor (Homo sapiens, UniProt P41143); experiment: Antagonist activity at human delta opioid receptor expressed in CHO cell membrane assessed as reduction in SNC80-induced […]-GTPgammaS binding incubated for 1.5 hrs by liquid scintillation counting method; assay type: functional, cell membranes
[9] = target: T3, Kappa-type opioid receptor; experiment: Binding affinity to mouse kappa opioid receptor expressed in CHO cells in presence of U50488 incubated for 1.5 hrs by competitive radioligand binding assay; assay type: cell-based
Procedure, shortened: (§2)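 Competition binding. Membranes (30 μg protein) from CHO cells with mouse MOR or KOR, or human DOR. Incubated with radioligand and varying test concentrations in TME buffer, pH 7.4, 1.5 h at 30 °C. Filtration harvest. Nonspecific binding defined with 5 μM naltrexone (MOR), U50,488 (KOR) or SNC80 (DOR). IC₅₀ by nonlinear regression, converted to Ki by Cheng-Prusoff. Selectivity ratios taken from these Ki values. At least three independent experiments.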

Mus musculus [10] = experiment: Gastroprokinetic activity in Swiss Webster mouse assessed as stimulation of gastrointestinal motility by measuring time required to defecation of red fecal pellet at 10 mg/kg, sc incubated for 5 mins followed by morphine addition at 10 mg/kg and measured after 20 mins by carmine red dye assay; assay type: functional; settings: time 25 min; procedure, shortened: as §1
Mus musculus [11] = experiment: Gastroprokinetic activity in Swiss Webster mouse assessed as stimulation of gastrointestinal motility by measuring time required to defecation of red fecal pellet at 10 mg/kg, po incubated for 5 mins followed by morphine addition at 10 mg/kg and measured after 20 mins by carmine red dye assay; assay type: functional; settings: time 25 min; procedure, shortened: as §1
[12] = target: T4, Delta-type opioid receptor; experiment: Antagonist activity at human delta opioid receptor expressed in CHO cell membrane assessed as reduction in SNC80-induced […]-GTPgammaS binding by measuring maximal efficacy incubated for 1.5 hrs by liquid scintillation counting method relative to control; assay type: functional, cell membranes
Procedure, shortened: (§3)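 [³⁵S]GTPγS binding. Membranes (10 μg protein) from CHO cells expressing MOR, KOR or DOR. Buffer TME (50 mM Tris, 3 mM MgCl₂, 0.2 mM EGTA, pH 7.4) with 100 mM NaCl, 20 μM GDP and 0.1 nM [³⁵S]GTPγS. Test compound at varying concentrations. Incubation 1.5 h at 30 °C. Nonspecific binding with 20 μM unlabeled GTPγS. Reference full agonist at 3 μM: DAMGO (MOR), U50488H (KOR), SNC80 (DOR). Filtration, then scintillation counting. Duplicates, at least three repeats.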

Mu-type opioid receptor [13] = target: T2, Mu-type opioid receptor; experiment: Binding affinity to mouse mu opioid receptor expressed in CHO cells in presence of naltrexone incubated for 1.5 hrs by competitive radioligand binding assay; assay type: cell-based; procedure, shortened: as §2
[14] = target: T4, Delta-type opioid receptor; experiment: Binding affinity to human delta opioid receptor in presence of SNC80 incubated for 1.5 hrs by competitive radioligand binding assay; procedure, shortened: as §2
Mus musculus [15] = experiment: Antinociceptive activity against sc dosed Swiss Webster mouse model assessed as effect on morphine induced antinociception by measuring tail withdrawal latency from warm water incubated for 5 mins followed by morphine addition measured after 20 mins by warm water tail immersion assay; assay type: functional; settings: for Activity: time 25.0 min
Procedure, shortened: (§4)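 Male Swiss Webster mice, 5–8 weeks, 25–35 g, 6 per group. Tail immersed (distal third) in water at 56 ± 0.1 °C. Mice included only with baseline latency 2–4 s. Compound 10 mg/kg s.c.; in the challenge arm it was given 5 min before morphine 10 mg/kg s.c. Latency read 20 min after injection, 10-s cutoff. %MPE = (test − control)/(10 − control) × 100. Dunnett-corrected one-way ANOVA.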

Mus musculus [16] = experiment: Antinociceptive activity against Swiss Webster mouse assessed as tail withdrawal latency from warm water by measuring maximum possible effect at 10 mg/kg, sc measured after 20 mins by warm water tail immersion assay; assay type: functional; procedure, shortened: as §4
[17] = target: T1, Kappa-type opioid receptor; experiment: Antagonist activity at kappa opioid receptor (unknown origin) expressed in CHO cell membrane assessed as reduction in U50,488H -induced […]-GTPgammaS binding by measuring maximal efficacy incubated for 1.5 hrs by liquid scintillation counting method relative to control; assay type: functional, cell membranes; procedure, shortened: as §3
Mus musculus [18] = experiment: Reversal of morphine induced constipation in Swiss Webster mouse at 10 mg/kg, po for 5 mins followed by morphine addition measured after 20 mins by carmine red dye assay relative to control; assay type: functional; settings: time 25 min; procedure, shortened: as §1
Mus musculus [19] = experiment: Gastroprokinetic activity in Swiss Webster mouse assessed as stimulation of gastrointestinal motility by measuring time required to defecation of red fecal pellet at 10 mg/kg, sc incubated for 20 mins by carmine red dye assay; assay type: functional
Procedure, shortened: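 Male Swiss Webster mice (5–8 weeks, 25–35 g), singly caged, 5–6 per group. Compound or vehicle was given s.c. 5 min before morphine 10 mg/kg (or vehicle). 20 min after morphine, mice received 0.2 mL of 6% carmine red dye in 0.5% carboxymethyl cellulose orally, set as time 0. Latency to the first red fecal pellet was measured, with a 6 h cut-off. One-way ANOVA followed by Dunnett test.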

Mus musculus [20] = experiment: Gastroprokinetic activity in Swiss Webster mouse assessed as stimulation of gastrointestinal motility by measuring time required to defecation of red fecal pellet at 5 mg/kg, po incubated for 20 mins by carmine red dye assay; assay type: functional; procedure, shortened: as §1
Mus musculus [21] = experiment: Gastroprokinetic activity in Swiss Webster mouse assessed as stimulation of gastrointestinal motility by measuring time required to defecation of red fecal pellet at 10 mg/kg, po incubated for 20 mins by carmine red dye assay; assay type: functional
Procedure, shortened: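 Male Swiss Webster mice (5–8 weeks, 25–35 g), singly caged, 5–6 per group. Compound or vehicle was given by oral gavage 5 min before s.c. morphine (10 or 5 mg/kg) or vehicle. Oral vehicle was also given to naïve and morphine groups. 20 min after morphine, mice received 0.2 mL of 6% carmine red in 0.5% CMC p.o. (time 0). Time to the first red pellet was recorded, with a 6 h cut-off. One-way ANOVA with Dunnett test.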

[22] = target: Mu-type opioid receptor (Mus musculus) (UniProt P42866); experiment: Antagonist activity at mouse mu opioid receptor expressed in CHO cell membrane assessed as reduction in DAMGO-induced […]-GTPgammaS binding by measuring maximal efficacy incubated for 1.5 hrs by liquid scintillation counting method relative to control; assay type: functional, cell membranes; procedure, shortened: as §3
[23] = Selectivity index, ratio of Ki for binding affinity to human delta opioid receptor to Ki for binding affinity to mouse mu opioid receptor; procedure, shortened: as §2
Mus musculus [24] = species: Mus musculus; experiment: Selectivity index, ratio of Ki for binding affinity to mouse kappa opioid receptor to Ki for binding affinity to mouse mu opioid receptor; procedure, shortened: as §2
Mus musculus [25] = experiment: Antinociceptive activity against Swiss Webster mouse assessed as tail withdrawal latency from warm water by measuring maximum possible effect at 10 mg/kg, sc incubated for 5 mins followed by morphine addition measured after 20 mins by warm water tail immersion assay; assay type: functional; settings: time 25 min; procedure, shortened: as §4

Structure (SMILES): C[N@+]1(CC2CC2)CC[C@]23c4c5ccc(O)c4O[C@H]2C(=O)CC[C@@]3(O)[C@H]1C5 [METHYLNALTREXONE]
- EC50 (Mu-type opioid receptor [1]): > 10000 nM
- EC50 [2]: > 10000 nM
- Activity (Mus musculus [3]; time 25.0 min): inactive
- Ki [4]: 32.1 nM
- Time (Mus musculus [5]): 111 min

Structure (SMILES): O=C(Cc1cc[nH]n1)N[C@H]1CC[C@@]2(O)[C@H]3Cc4ccc(O)c5c4[C@@]2(CCN3CC2CC2)[C@H]1O5
- EC50 (Mu-type opioid receptor [6]): 6.17 nM
- EC50 [7]: 99 nM
- EC50 [8]: 20.5 nM
- Ki [9]: 154 nM
- Time (Mus musculus [10]): 154 min
- Time (Mus musculus [11]): 57 min
- Emax ([12]; filed as antagonist): 69.3%
- Ki (Mu-type opioid receptor [13]): 1.05 nM
- Ki [14]: 195 nM
- Activity (Mus musculus [15]): inactive
- Activity (Mus musculus [16]): inactive
- Emax ([17]; filed as antagonist): 49.9%

Structure (SMILES): O=C(N[C@@H]1CC[C@@]2(O)[C@H]3Cc4ccc(O)c5c4[C@@]2(CCN3CC2CC2)[C@H]1O5)c1cnc[nH]1
- EC50 (Mu-type opioid receptor [6]): 1.15 nM
- EC50 [7]: 11.7 nM
- Ki [9]: 18.8 nM
- Activity (Mus musculus [18]): 38%
- Time (Mus musculus [10]): 137 min
- Time (Mus musculus [11]): 71 min
- Emax [12]: 22.1%
- Ki (Mu-type opioid receptor [13]): 0.58 nM
- Ki [14]: 209 nM
- Activity (Mus musculus [15]): inactive
- Activity (Mus musculus [3]; time 25 min): 75%
- Activity (Mus musculus [16]): inactive
- Emax [17]: 9.03%
- Time (Mus musculus [5]): 27 min

Structure (SMILES): O=C(N[C@@H]1CC[C@@]2(O)[C@H]3Cc4ccc(O)c5c4[C@@]2(CCN3CC2CC2)[C@H]1O5)c1ccncc1
- Activity (Mus musculus [3]; time 25.0 min): inactive
- Time (Mus musculus [5]): 151 min

Structure (SMILES): CN1CC[C@]23c4c5ccc(O)c4O[C@H]2[C@@H](O)C=C[C@H]3[C@H]1C5 [MORPHINE]
- Time (Mus musculus [19]): 124 min
- Time (Mus musculus [20]): 105 min
- Time (Mus musculus [21]): 115 min

Structure (SMILES): O=C(N[C@@H]1CC[C@@]2(O)[C@H]3Cc4ccc(O)c5c4[C@@]2(CCN3CC2CC2)[C@H]1O5)c1ncc[nH]1
- EC50 (Mu-type opioid receptor [6]): 1.74 nM
- Ki [9]: 4.8 nM
- Emax [22]: 7.5%
- Ratio Ki [23]: 335
- Ratio Ki (Mus musculus [24]): 11
- MPE (Mus musculus [25]): 32.7%
- Ki (Mu-type opioid receptor [13]): 0.44 nM
- Ki [14]: 146 nM
- Activity (Mus musculus [15]): inactive
- Activity (Mus musculus [16]): inactive

Structure (SMILES): O=C(N[C@H]1CC[C@@]2(O)[C@H]3Cc4ccc(O)c5c4[C@@]2(CCN3CC2CC2)[C@H]1O5)c1ncc[nH]1
- EC50 (Mu-type opioid receptor [6]): 2.01 nM
- Ki [9]: 1.77 nM
- Emax [22]: 7.85%
- Ratio Ki [23]: 152
- Ratio Ki (Mus musculus [24]): 4
- MPE (Mus musculus [25]): 9.2%
- Ki (Mu-type opioid receptor [13]): 0.47 nM
- Ki [14]: 70.9 nM
- AD50 (Mus musculus [15]; time 25 min): 5.3 mg/kg
- Activity (Mus musculus [16]): inactive
